# Screens: PubChem, several laboratories
# This is a sample that favours compounds with a hit; in the whole collection about 2.1% have one here.
# F508del corr: correctors of CFTR F508del function in bronchial epithelial cells. CFBE cells, YFP halide quenching; stimulated with forskolin plus potentiator P3; % fluorescence drop versus neutral controls. 350,000 compounds, 0.36% hits. activity (quench increase), % at 7.58 µM;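 active = mean added fluorescence quench of at least 8% versus neutral control, with both replicates also reaching 8%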;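 also: cells transiently co-express mutant CFTR-F508del with the halide-sensitive YFP; corrector assay measuring rescue of mutant channel to the surface after 24 h compound exposure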
# MC4R antag cAMP: antagonists of human melanocortin 4 receptor (MC4R); P32245; MC4R-expressing cells, MTII-stimulated cAMP, LANCE TR-FRET; inhibition, % at 6.5 µM; 360,000 compounds, 0.48% hits; AID 540295;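 active = inhibition above its plate's cutoff, the mean of tested wells on that plate plus 3 SD, cut at about 29% in these data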;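 also: 0% = Melanotan II alone and 100% = Melanotan II plus saturating MCL0020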
# Target sequence (P32245 whole entry, looked up): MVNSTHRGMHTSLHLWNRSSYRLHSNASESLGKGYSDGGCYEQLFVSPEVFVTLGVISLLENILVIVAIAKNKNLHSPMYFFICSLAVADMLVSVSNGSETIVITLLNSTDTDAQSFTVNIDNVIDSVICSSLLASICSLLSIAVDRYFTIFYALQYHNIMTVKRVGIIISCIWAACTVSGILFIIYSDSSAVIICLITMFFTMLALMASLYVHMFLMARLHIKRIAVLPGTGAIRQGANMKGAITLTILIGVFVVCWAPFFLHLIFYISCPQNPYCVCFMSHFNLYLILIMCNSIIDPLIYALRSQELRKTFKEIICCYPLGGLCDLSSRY
#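 Material: human MC4R-expressing U2OS cells. Probe or stimulus: Melanotan II challenge. Dosing: 6.5 µM single dose. Times: 30-min compound, 1-h challenge, 1-h detection, room temperature. Technique: TR-FRET with Eu-cAMP and labeled anti-cAMP, 671 nm. Replication: singlicate.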
# MC4R ag barr: human MC4R agonism via beta-arrestin; AID 540308; activation, % at 8.9 µM; 360,000 compounds, 0.98% hits; U2OS MC4R beta-arrestin complementation, luminescence; percent of melanotan II response, DMSO zero;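 active = activation above a per-plate cutoff, the mean activation of sample wells on that plate plus 3 SD, cut at about 8% in these data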
# SMARCA2 activ: increases SMARCA2 function in MMTV reporter cells; MG213 cells, MMTV-luciferase reporter, dexamethasone, overnight; activation, % at 9.1 µM; 370,000 compounds, 1% hits; AID 652017; in the data active = activation above about 7.8%;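 also: 0% = vehicle wells and 100% = reference activator wells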
# SMARCA2 act conf: SMARCA2 activation, confirmation screen; shares compounds with SMARCA2 activ; MG213 cells, MMTV-luciferase with dexamethasone, luminescence, overnight; MG213 cells expressing E1A, Rb sequestered; DMSO wells 0%, reference activator 100%; activation, % at 9.1 µM; 3,500 compounds, 30% hits;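 active = activation above its plate's cutoff, the mean activation of tested wells plus 3 SD, cut at about 7.9% in these data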
# VP16 Luc act: GAL4-VP16 reporter activation counter-screen; shares compounds with SMARCA2 activ; HEK293 GAL4-VP16 pG5luc reporter, luciferase luminescence; scaled: DMSO wells 0%, SAHA wells 100%; activation, % at 9.1 µM; 3,500 compounds, 41% hits;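 active = activation above the solvent-only control well mean plus 3 SD, averaged across control plates, cut at about 5.2% in these data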
# Active calls of the source: *; . = not tested or not shown.
SMILES,F508del corr,MC4R antag cAMP,MC4R ag barr,SMARCA2 activ,SMARCA2 act conf,VP16 Luc act
CC1(C)CC(=O)C/C(=N\NC(=O)Cc2ccccc2)C1,.,2,3,10*,1,1
C[C@H](CO)N1C[C@H](C)[C@H](CN(C)C(=O)NC2CCCCC2)Oc2ccc(NS(C)(=O)=O)cc2C1=O,1,.,.,.,.,.
C[C@H]1CN([C@@H](C)CO)S(=O)(=O)c2ccc(-c3ccc(F)cc3)cc2O[C@@H]1CN(C)C(=O)Nc1ccc(F)cc1,-6,.,.,.,.,.
O=C(O)c1ccc(N=Nc2c(O)[nH]c3cc(Cl)ccc23)cc1,3,6,-1,14*,12*,14*
S=c1[nH]ccn1Cc1ccccc1,-3,21,0,8.9*,-1,1
O=C(c1nc2ccccn2c1CNCCCn1nnc2ccccc21)N1CCOCC1,-1,10,-1,0,.,.
CCC(C)C(=O)Nc1nc(C)c(-c2csc(Nc3cc(Cl)ccc3OC)n2)s1 (configuration not stated),0,0,1,3,.,.
O=c1c2ccccc2sn1-c1cccc(Cl)c1,-3,2,-1,13*,3,1
C[C@@H]1CCCCO[C@H](CN(C)CC2CCCCC2)[C@H](C)CN([C@H](C)CO)C(=O)c2cc(NC(=O)Nc3cccc4ccccc34)ccc2O1,-2,.,.,.,.,.
O=C(Nc1ccsc1C(=O)O)c1ccc(Cl)cc1,-8,16,-2,8.7*,10*,8.7*
Cc1ccccc1N1CCN(S(=O)(=O)c2nnc(NC(=O)c3ccco3)s2)CC1,-4,2,1,6,.,.
CCCC(=O)Nc1ccc2c(c1)OC[C@H](C)N(Cc1ccccn1)C[C@@H](C)[C@@H](OC)CN(C)C2=O,-2,.,.,.,.,.
COc1cc(-c2nc(-c3ccccc3)c(-c3cccs3)[nH]2)cc(OC)c1OC,.,17,-1,-3,.,.
Nc1nc2cc(S(=O)(=O)NC3=NCCCCC3)ccc2s1,-2,5,-2,9.8*,-2,0
C[C@H]1CN([C@@H](C)CO)C(=O)Cc2cc(NS(=O)(=O)c3cccs3)ccc2O[C@@H]1CN(C)C(=O)Nc1ccccc1,1,.,.,.,.,.
COc1cccc(NC(=O)c2nn(C)cc2Br)c1,.,11,1,8.0*,4,3
C[C@H]1CN([C@@H](C)CO)C(=O)c2cc(-c3ccc(C#N)cc3)cnc2O[C@H]1CN(C)Cc1ccccn1,1,.,.,.,.,.
COc1ccc2c3c(n(C)c2c1)[C@@H](CO)N(C(=O)Nc1ccc(F)cc1)CC31CN(C(=O)c2ccc3c(c2)OCO3)C1,2,.,.,.,.,.
COc1cccc2c3c(c(=O)[nH]c12)CC(C)(C)O3,-2,6,-2,12*,-1,0
Nc1cc(OCc2ccccc2)ccc1OCc1ccccc1,-1,6,4,9.4*,3,7.8*
C=CCNc1ccc(C(=O)O)cc1,.,4,-2,9.7*,3,-1
O=C1c2cccc3c2C2(O)c4c1cccc4C(=O)c1cccc(c12)C3=O,-2,24,1,8.1*,-1,2
CCCNC(=O)C[C@H]1C[C@@H]2c3cc(NC(=O)Nc4ccccc4F)ccc3O[C@@H]2[C@H](CO)O1,-1,.,.,.,.,.
COc1ccc2c3c(n(C)c2c1)[C@@H](CO)N(C(C)=O)CC31CN(C(=O)C2CC2)C1,-2,.,.,.,.,.
COc1ccc(N2CC(C(=O)Nc3cc(C)on3)CC2=O)cc1 (configuration not stated),1,9,-1,8.0*,0,0
SMILES,F508del corr,MC4R antag cAMP,MC4R ag barr,SMARCA2 activ,SMARCA2 act conf,VP16 Luc act
COC(=O)C1CCN(C(=O)c2oc3c(Cl)cc(C)cc3c2C)CC1,-1,-2,-1,9.1*,7,11*
CN1CCN(C(=O)C[C@@H]2CC[C@@H]3[C@H](COC[C@@H](O)CN3CC3CC3)O2)CC1,-1,.,.,.,.,.
Cc1cc(NC(=O)CC2CCCC2)ccc1Br,0,11,1,11*,7,8.6*
CCNC(=O)C[C@@H]1CC[C@H]2[C@@H](COc3ccc(NC(=O)c4cscn4)cc3C(=O)N2C)O1,-1,.,.,.,.,.
C/C(=N/NC(=O)c1ccoc1C)c1cccs1,.,.,.,13*,9.2*,5.2*
CCOCCCNCc1ccc(OC)cc1,.,-4,-2,3,.,.
Cc1ccc(C(=O)CNc2ccc(Cl)cc2)cc1,12*,1,3,13*,12*,3
Nc1nc(Cl)cc(Nc2ccccc2Cl)n1,1,2,0,9.5*,5,1
Fc1cccc(-c2cc3nc4c(c(NCc5ccco5)n3n2)CCCC4)c1,2,15,-1,8.4*,8,11*
N#CCC(=O)N/N=C/c1cccc(Oc2ccccc2)c1,-1,4,0,-1,.,.
Cc1ccc(S(=O)(=O)N2CCCC(C(=O)NCc3ccco3)C2)cc1 (configuration not stated),.,.,.,10*,1,0
CC(C)(O)[C@H]1Cc2cc3ccc(=O)oc3cc2O1,4,2,-2,9.1*,11*,6.2*
CC(=O)NNc1nc(-c2ccc(C)cc2)cs1,-4,7,-1,-2,.,.
C[C@@H]1CN([C@@H](C)CO)C(=O)c2cc(NS(=O)(=O)c3cn(C)cn3)ccc2O[C@@H](C)CCCCO[C@@H]1CN(C)C(=O)Nc1ccccc1,0,.,.,.,.,.
O=C(C=Cc1cccc(O)c1)c1ccccc1O,-1,15,0,-2,.,.
COc1ccc(-c2cc(C(=O)c3c(N)n(C)c(=O)n(C)c3=O)c3ccccc3n2)cc1,-1,22,2,8.2*,8.8*,7.3*
COc1cccc(S(=O)(=O)Nc2ccc3c(c2)C(=O)N(C)[C@@H]2CC[C@@H](CC(=O)O)O[C@H]2CO3)c1,2,.,.,.,.,.
CCC(=O)Nc1ccc2c(c1)OC[C@@H](C)N(CC1CC1)C[C@@H](C)[C@@H](OC)CN(C)C2=O,-2,.,.,.,.,.
CCc1ccc(-n2c(=O)c3ccccc3n(CC(=O)NCc3ccco3)c2=O)cc1,2,2,0,8.6*,-4,-1
O=C(CSc1cccc[n+]1[O-])Nc1ccccc1Oc1ccccc1,-2,4,-3,8.4*,10*,2
C=C(CN(C)C)C(=O)c1cc(OC)c(OC)cc1OC,-7,-24,-2,16*,-12,5
COCCCNC(=O)C[C@H]1C[C@H](C(=O)N2CCOCC2)[C@@]2(CCC3CCCC3)c3[nH]c4ccc(Cl)cc4c3CCN2C1=O,1,5,0,10*,2,1
COc1ccc2c3c(n(C)c2c1)[C@H](CO)N(C(=O)c1ccccc1)CC31CN(CC2CC2)C1,1,.,.,.,.,.
COc1ccccc1CNC(=O)C[C@@H]1CC[C@@H]2[C@H](COc3ccc(NS(=O)(=O)c4ccc(C)cc4)cc3C(=O)N2C)O1,0,.,.,.,.,.
Cc1ccc(NC(=O)CSc2nccn2Cc2ccco2)c(C)c1,0,5,-2,11*,9.9*,6.5*
CCS(=O)(=O)Nc1ccc2c(c1)C(=O)N(C)C[C@H](OC)[C@H](C)CN(C)[C@H](C)CO2,2,.,.,.,.,.
CCCC(=O)Nc1ccc(NC(=O)c2ccco2)c(OC)c1,0,9,0,9.7*,7,6.5*
